Experimental data taken from ChEMBL document CHEMBL1255392, “Pharmacokinetics of acyclovir and its metabolites in cerebrospinal fluid and systemic circulation after administration of high-dose valacyclovir in subjects with normal and impaired renal function” (Antimicrob Agents Chemother, 2010).

Assays:
Homo sapiens [1] = experiment: Cmax in human CSF with chronic kidney disease assessed as 8-OH-ACV level at 1500 mg, po every 12 hrs measured after fifth dose by LC/MS; type: ADME, organism-based, Cerebrospinal fluid; set-up: dose 1500 mg, route oral; settings: in vivo
Outline: (§1)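 Three CKD adults (CrCl ~15–30 ml/min) fasted around the final dose. Lumbar intrathecal catheter CSF and EDTA venous blood were taken predose and at 0.5–8 h plus 12 h, then stored at −70°C. Metabolites in serum/CSF were measured by SPE with isotope-labelled internal standards, reversed-phase HPLC and positive-ion MRM MS.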

Homo sapiens [2] = experiment: Ratio of Cmax in human CSF to Cmax in human plasma with chronic kidney disease assessed as 8-OH-ACV level at 1500 mg, po every 12 hrs measured after fifth dose by LC/MS; type: ADME, organism-based
Homo sapiens [3] = experiment: Tmax in human systemic circulation with chronic kidney disease assessed as 8-OH-ACV level at 1500 mg, po every 12 hrs measured after fifth dose by LC/MS; type: ADME, organism-based; settings: in vivo; outline: as §1
Homo sapiens [4] = experiment: Drug level in human plasma with chronic kidney disease assessed as 8-OH acyclovir level at 1500 mg, po every 12 hrs measured after fifth dose by LC/MS; type: ADME, organism-based; settings: in vivo, read-out: Drug uptake; outline: as §1
Homo sapiens [5] = experiment: AUC (0 to 6 hrs) in human CSF with normal renal function assessed as 8-OH-ACV level at 2000 mg, po every 6 hrs measured after fifth dose by LC/MS; type: ADME, organism-based; set-up: dose 2000 mg, time < 6 hr, route oral; settings: in vivo
Outline: (§2)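 Six volunteers with normal renal function fasted from 8 h before to 2 h after the fifth dose. Intrathecal-catheter CSF and venous blood were sampled at 0–8 h and stored at −70°C. Noncompartmental Cmax, tmax and AUCτ (0–6 h) were derived; Cavg = AUCτ/τ.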

Homo sapiens [6] = experiment: Drug level in human CSF with chronic kidney disease assessed as 8-OH acyclovir level at 1500 mg, po every 12 hrs measured after fifth dose by LC/MS; type: ADME, organism-based; settings: in vivo, read-out: Drug uptake; outline: as §1
Homo sapiens [7] = experiment: Tmax in human CSF with normal renal function assessed as 8-OH-ACV level at 2000 mg, po every 6 hrs measured after fifth dose by LC/MS; type: ADME, organism-based, Cerebrospinal fluid; settings: in vivo; outline: as §2
Homo sapiens [8] = experiment: Tmax in human CSF with chronic kidney disease assessed as 8-OH-ACV level at 1500 mg, po every 12 hrs measured after fifth dose by LC/MS; type: ADME, organism-based, Cerebrospinal fluid; settings: in vivo; outline: as §1
Homo sapiens [9] = experiment: Cmax in human CSF with normal renal function assessed as 8-OH-ACV level at 2000 mg, po every 6 hrs measured after fifth dose by LC/MS; type: ADME, organism-based, Cerebrospinal fluid; set-up: dose 2000 mg, route oral; settings: in vivo; outline: as §2
Homo sapiens [10] = experiment: Tmax in human systemic circulation with normal renal function assessed as 8-OH-ACV level at 2000 mg, po every 6 hrs measured after fifth dose by LC/MS; type: ADME, organism-based; settings: in vivo; outline: as §2
Homo sapiens [11] = experiment: Drug level in human CSF with normal renal function assessed as 8-OH acyclovir level at 2000 mg, po every 6 hrs measured after fifth dose by LC/MS; type: ADME, organism-based; settings: in vivo, read-out: Drug uptake; outline: as §2
Homo sapiens [12] = experiment: Drug level in human plasma with normal renal function assessed as 8-OH acyclovir level at 2000 mg, po every 6 hrs measured after fifth dose by LC/MS; type: ADME, organism-based; settings: in vivo, read-out: Drug uptake; outline: as §2
Homo sapiens [13] = experiment: AUC (0 to 6 hrs) in human systemic circulation with normal renal function assessed as 8-OH-ACV level at 2000 mg, po every 6 hrs measured after fifth dose by LC/MS; type: ADME, organism-based, Plasma; set-up: dose 2000 mg, time < 6 hr, route oral; settings: in vivo; outline: as §2
Homo sapiens [14] = experiment: Cmax in human systemic circulation with chronic kidney disease assessed as 8-OH-ACV level at 1500 mg, po every 12 hrs measured after fifth dose by LC/MS; type: ADME, organism-based; set-up: dose 1500 mg, route oral; settings: in vivo; outline: as §1
Homo sapiens [15] = experiment: Cmax in human systemic circulation with normal renal function assessed as 8-OH-ACV level at 2000 mg, po every 6 hrs measured after fifth dose by LC/MS; type: ADME, organism-based; set-up: dose 2000 mg, route oral; settings: in vivo; outline: as §2
Homo sapiens [16] = experiment: Ratio of Cmax in human CSF to Cmax in human plasma with normal renal function assessed as 8-OH-ACV level at 2000 mg, po every 6 hrs measured after fifth dose by LC/MS; type: ADME, organism-based
Outline: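 For each normal-renal-function subject, the metabolite CSF Cmax was divided by the serum Cmax from samples taken 0–8 h after the fifth dose. Both were measured by LC/MS with isotope-labelled internal standards, and the ratio is given as mean ± SD.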

Homo sapiens [17] = experiment: AUC (0 to 12 hrs) in human CSF with chronic kidney disease assessed as 8-OH-ACV level at 1500 mg, po every 12 hrs measured after fifth dose by LC/MS; type: ADME, organism-based; set-up: dose 1500 mg, time < 12 hr, route oral; settings: in vivo; outline: as §1
Homo sapiens [18] = experiment: AUC (0 to 12 hrs) in human systemic circulation with chronic kidney disease assessed as 8-OH-ACV level at 1500 mg, po every 12 hrs measured after fifth dose by LC/MS; type: ADME, organism-based; set-up: dose 1500 mg, time < 12 hr, route oral; settings: in vivo; outline: as §1
[19] = Drug level in human plasma with normal renal function at 2000 mg, po every 6 hrs measured after fifth dose by radioimmunoassay; type: ADME, organism-based; settings: read-out: Drug uptake
Outline: (§3)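 Six subjects with normal renal function took valacyclovir 2,000 mg orally every 6 h for 5 doses, fasting from 8 h before to 2 h after the fifth dose. Plasma was drawn at 0, 0.5, 1, 1.5, 2, 3, 4, 6 and 8 h. Acyclovir was measured by scintillation proximity radioimmunoassay (LLQ 14.1 ng/ml). Noncompartmental analysis gave AUC over 0–6 h, Cmax and tmax, with Cavg = AUCτ/τ.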

[20] = Tmax in human CSF with normal renal function at 2000 mg, po every 6 hrs measured after fifth dose by radioimmunoassay; type: ADME, organism-based, Cerebrospinal fluid
Outline: (§4)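 Normal-renal-function subjects (n=6) took an oral dose every 6 h for 5 doses. Serial lumbar-catheter CSF was collected on ice predose through 8 h after the last dose. Acyclovir was assayed by scintillation proximity radioimmunoassay validated for CSF (range 1.4–90 ng/ml; 1:10 dilution; LLQ 14.1 ng/ml). Cmax, tmax and AUCτ over 0–6 h were computed noncompartmentally.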

[21] = Tmax in human systemic circulation with chronic kidney disease at 1500 mg, po every 12 hrs measured after fifth dose by radioimmunoassay; type: ADME, organism-based; settings: plasma
Outline: (§5)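 Three chronic kidney disease subjects (CrCl ∼15 to 30 ml/min) took valacyclovir 1,500 mg orally every 12 h for 5 doses, fasting from 8 h before to 2 h after the fifth dose. Plasma was drawn at 0, 0.5, 1, 1.5, 2, 3, 4, 6, 8 and 12 h. Acyclovir was measured by scintillation proximity radioimmunoassay.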

[22] = Cmax in human systemic circulation with chronic kidney disease at 1500 mg, po every 12 hrs measured after fifth dose by radioimmunoassay; type: ADME, organism-based; set-up: dose 1500 mg, route oral; settings: plasma; outline: as §5
[23] = Tmax in human CSF with chronic kidney disease at 1500 mg, po every 12 hrs measured after fifth dose by radioimmunoassay; type: ADME, organism-based, Cerebrospinal fluid
Outline: (§6)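 CKD subjects (n=3) received an oral dose every 12 h for 5 doses. CSF was drawn through an indwelling lumbar catheter predose and at 0.5, 1, 1.5, 2, 3, 4, 6, 8 and 12 h after the fifth dose. Acyclovir was quantified by automated scintillation proximity radioimmunoassay with a monoclonal antibody; the standard curve was 1.4–90 ng/ml and LLQ 14.1 ng/ml. Noncompartmental parameters were calculated over 0–12 h.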

[24] = AUC (0 to 6 hrs) in human CSF with normal renal function at 2000 mg, po every 6 hrs measured after fifth dose by radioimmunoassay; type: ADME, organism-based; set-up: time < 6 hr, dose 2000 mg, route oral; outline: as §4
[25] = AUC (0 to 12 hrs) in human systemic circulation with chronic kidney disease at 1500 mg, po every 12 hrs measured after fifth dose by radioimmunoassay; type: ADME, organism-based; set-up: dose 1500 mg, time < 12 hr, route oral; settings: plasma; outline: as §5
[26] = Drug level in human plasma with chronic kidney disease at 1500 mg, po every 12 hrs measured after fifth dose by radioimmunoassay; type: ADME, organism-based; settings: read-out: Drug uptake; outline: as §5
[27] = Cmax in human CSF with normal renal function at 2000 mg, po every 6 hrs measured after fifth dose by radioimmunoassay; type: ADME, organism-based, Cerebrospinal fluid; set-up: dose 2000 mg, route oral; outline: as §4
[28] = Drug level in human CSF with chronic kidney disease at 1500 mg, po every 12 hrs measured after fifth dose by radioimmunoassay; type: ADME, organism-based; settings: read-out: Drug uptake; outline: as §6
[29] = AUC (0 to 12 hrs) in human CSF with chronic kidney disease at 1500 mg, po every 12 hrs measured after fifth dose by radioimmunoassay; type: ADME, organism-based; set-up: time < 12 hr, dose 1500 mg, route oral; outline: as §6
[30] = Cmax in human CSF with chronic kidney disease at 1500 mg, po every 12 hrs measured after fifth dose by radioimmunoassay; type: ADME, organism-based, Cerebrospinal fluid; set-up: dose 1500 mg, route oral; outline: as §6
[31] = Cmax in human systemic circulation with normal renal function at 2000 mg, po every 6 hrs measured after fifth dose by radioimmunoassay; type: ADME, organism-based; set-up: dose 2000 mg, route oral; settings: plasma; outline: as §3
[32] = Drug level in human CSF with normal renal function at 2000 mg, po every 6 hrs measured after fifth dose by radioimmunoassay; type: ADME, organism-based; settings: read-out: Drug uptake; outline: as §4
[33] = Tmax in human systemic circulation with normal renal function at 2000 mg, po every 6 hrs measured after fifth dose by radioimmunoassay; type: ADME, organism-based; settings: plasma; outline: as §3
[34] = AUC (0 to 6 hrs) in human systemic circulation with normal renal function at 2000 mg, po every 6 hrs measured after fifth dose by radioimmunoassay; type: ADME, organism-based; set-up: time < 6 hr, dose 2000 mg, route oral; settings: plasma; outline: as §3

Nc1nc2c(nc(O)n2COCCO)c(=O)[nH]1
Cmax (Homo sapiens [1]): 0.29 µM | Ratio (Homo sapiens [2]): 0.19 | Tmax (Homo sapiens [3]): 4 h | concentration (Homo sapiens [4]): 1.4 µM | AUC (Homo sapiens [5]): 0.34 µM·h | concentration (Homo sapiens [6]): 0.26 µM | Tmax (Homo sapiens [7]): 2.4 h | Tmax (Homo sapiens [8]): 7 h | Cmax (Homo sapiens [9]): 0.062 µM | Tmax (Homo sapiens [10]): 3.5 h | concentration (Homo sapiens [11]): 0.06 µM | concentration (Homo sapiens [12]): 0.24 µM | AUC (Homo sapiens [13]): 1.4 µM·h | Cmax (Homo sapiens [14]): 1.6 µM | Cmax (Homo sapiens [15]): 0.32 µM | Ratio (Homo sapiens [16]): 0.2 | AUC (Homo sapiens [17]): 3.1 µM·h | AUC (Homo sapiens [18]): 17 µM·h

Nc1nc2c(ncn2COCCO)c(=O)[nH]1 [ACYCLOVIR]
concentration at 6 h [19]: 23 µM | Tmax [20]: 2.3 h | Tmax [21]: 2 h | Cmax [22]: 82 µM | Tmax [23]: 5.3 h | AUC at 6 h [24]: 37 µM·h | AUC at 12 h [25]: 577 µM·h | concentration at 12 h [26]: 48 µM | Cmax [27]: 7.8 µM | concentration at 12 h [28]: 13.3 µM | AUC at 12 h [29]: 159 µM·h | Cmax [30]: 16 µM | Cmax [31]: 42 µM | concentration at 6 h [32]: 6.25 µM | Tmax [33]: 2.1 h | AUC at 6 h [34]: 137 µM·h
